# High-throughput results from PubChem BioAssay.
# Sampled rows, rich in hits. Any-hit rate of the full collection: about 1.9%.
# NadD block: NadD (S. aureus) enzyme inhibition | purified NadD enzyme, colorimetric absorbance read-out | inhibition, % at 20 µM | 360,000 compounds, 0.78% hits | AID 602399; in the data active = inhibition above about 26%
# IMP-1 inh: inhibitors of Pseudomonas aeruginosa IMP-1 metallo-beta-lactamase; 290,000 compounds, 0.45% hits; purified IMP-1, nitrocefin hydrolysis, epi-absorbance fluorescence; inhibition, % at 5.6 µM;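 active = inhibition above the mean plus 3 SD of all compounds in the same screening run, cut at about 4.5% in these data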;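 also: 0% = IMP-1 with DMSO and 100% = DMSO wells lacking enzyme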
#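 System: purified IMP-1 / Input: IMP-1 dispensed at 0.2 nM / Medium: 50 mM HEPES pH 7.1, 50 µM ZnSO4, 0.05% Brij 35 / Timing: 15 min enzyme–compound preincubation, then 25 min nitrocefin reaction, 25 °C / Technique: plate fluorescence quenching by hydrolysis product, ex 480/em 530 nm / Repeats: singlicate testing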
# core dimer inh: blocks dimerization of HCV core protein | TR-FRET GST/Flag-core106 dimerization, 1536-well | inhibition, % at 5 µM | 300,000 compounds, 0.33% hits;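 active = inhibition above the mean of all tested compounds plus 3 SD, set per screening campaign, cut at about 45% in these data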
#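 assay system = GST-tagged and Flag-tagged HCV core protein residues 1-106 | controls = unlabelled core106 and no-GST-core106 wells | incubation = compound-protein-antibody incubation 4 h at 22.5 °C | probe or stimulus = Eu donor and XL665 acceptor anti-tag antibodies | read-out = % inhibition based on acceptor/donor emission ratio | signal = TR-FRET 671 and 617 nm emission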
# VIM-2 inh: blocks Pseudomonas aeruginosa VIM-2 metallo-beta-lactamase; purified VIM-2, nitrocefin hydrolysis, epi-absorbance fluorescence; 290,000 compounds, 0.89% hits; AID 1527; inhibition, % at 5.6 µM;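 active = inhibition above the mean of all tested compounds plus 3 SD, cutoff set per screening run, cut at about 7.5% in these data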;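 also: red hydrolysis product quenches plate fluorescence so inhibitors raise well fluorescence; 0% = enzyme with DMSO and 100% = DMSO without enzyme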
# NadD conf: NadD (S. aureus) inhibition, single concentration confirmation; shares compounds with NadD block; purified S. aureus NadD, colorimetric enzyme assay; inhibition, % at 20 µM; 2,000 compounds, 13% hits; in the data active = inhibition mostly above about 42%, no sharp cut-off; inactive = mostly below about 42%
# Active calls of the source: *; nt = not tested or not shown.
SMILES,NadD block,IMP-1 inh,core dimer inh,VIM-2 inh,NadD conf
COc1ccc(C(C(=O)NC2CCCC2)N(CCCO)C(=O)c2snc(C(N)=O)c2N)cc1 (stereo not drawn),-1.4,-1.2,-7.0,-2.3,nt
Cn1cnnc1SCc1ccc(-c2ccc(Br)cc2)o1,40.8*,-2.4,64.0*,-4.1,13.4
CC(C)C[C@H]1CN([C@@H](Cc2ccccc2)CN2CCC[C@H]2CN2C(=O)C(=O)NC[C@@H]2Cc2ccc(O)cc2)C(=O)C(=O)N1CC1CCCCCC1,36.4*,nt,nt,nt,38.2
COc1ccc(NS(=O)(=O)c2cc(C(=O)N3CCN(C/C=C/c4ccccc4)CC3)ccc2C)cc1,5.4,nt,0.6,nt,nt
COC/C=C/C1=CC2=CC(=O)C(C)(OC(=O)c3cnc4ccccc4n3)C(=O)C2=CN1c1ccc(OC)cc1 (stereo not drawn),33.3*,nt,34.1,nt,29.2
CCOc1ccc(N(CC(=O)N2CCCCC2)S(=O)(=O)c2ccc(Cl)cc2)cc1,2.1,-4.3,16.6,-3.8,nt
CN(C)c1ccnc2c[cH-]cc12.[Fe].c1ccc(-[c-]2[c-](-c3ccccc3)[c-](-c3ccccc3)[c-](-c3ccccc3)[c-]2-c2ccccc2)cc1 (stereo not drawn),29.5*,nt,14.6,nt,-8.4
NC(=O)[C@H]1CC2(CC(c3cccc(NC(=O)COc4ccc(Cl)cc4)c3)=NO2)CN1C(=O)C(c1ccccc1)c1ccccc1 (stereo partly drawn),32.9*,nt,23.1,nt,32.9
O=C(CN(Cc1ccco1)C(=O)CNS(=O)(=O)c1ccc(F)cc1)NCc1ccccc1,-6.1,-0.1,-7.7,-0.1,nt
CC(C)(C)c1ccc(OCC(=O)Nc2ccc3c4c(cccc24)C(=O)NC3=O)cc1,33.7*,0.3,nt,1.8,2.5
Cc1ccc(S(=O)(=O)Nc2cccc(-c3ccc(N4CCCCCC4)nn3)c2)cc1,33.8*,-2.5,19.7,-1.6,20.6
CN(C)c1ccc(/C=C(\C#N)C(=O)NCc2ccco2)cc1,nt,-2.2,-21.8,-2.8,nt
CCOc1ccc(C2=C(C=Nc3c(C)n(C)n(-c4ccccc4)c3=O)C(c3ccc(F)cc3)c3ccccc3O2)cc1 (stereo not drawn),45.6*,-3.9,24.9,0.0,14.1
Cc1cc(-c2csc(NC(=O)C3=COCCO3)n2)c(C)n1C,17.9,nt,32.8,nt,nt
CCNC(=O)C1(C)CCCN(Cc2ccc(Oc3ccccc3)cc2)C1 (stereo not drawn),-7.3,nt,nt,nt,nt
C[C@H](NC(=O)c1ccco1)C(=O)Nc1cc(S(=O)(=O)N2CCCC2)ccc1OCC(F)(F)F,3.2,nt,nt,nt,nt
O=C(CCCn1c(=S)[nH]c2cc3c(cc2c1=O)OCO3)N1CCN(c2ccc(Cl)cc2)CC1,34.7*,-3.0,43.7,-2.1,17.9
COc1ccc(/C=N/Nc2nnc(-c3ncc[nH]3)c3ccccc23)cc1,-2.5,-1.0,-11.8,-0.1,nt
O=C(O)c1ccc2c(=O)n3c(nc2c1)/C(=C/c1ccccc1OC(F)F)CC3,3.8,-3.3,-0.2,-0.9,nt
Cn1cc(/C=C(\C#N)C(=O)Nc2ncc(Cc3ccc(Cl)cc3)s2)c2ccccc21,30.6*,-2.7,6.8,-0.2,0.5
c1cc(-c2ccsc2)n2cnnc2c1,-2.2,nt,nt,nt,nt
C#CCOCCOCCOCCNc1nc(N2CCN(C(=O)CCCCCCCCCCNC(=O)Cn3cc(CCCCCN)nn3)CC2)nc(N2CCN(C(=O)CCCCCCCCCCNC(=O)[C@@H](CCSC)n3cc(CCO)nn3)CC2)n1,18.9,nt,-6.2,nt,nt
CCN(CC)CCCNc1cc(C)c(C#N)c2nc3ccccc3n12,-2.0,nt,nt,nt,nt
COc1ccc2oc(C(=O)c3ccccc3)c(N)c2c1,nt,-0.5,-8.3,1.5,nt
Cc1ccc(-c2cc(-c3ccc(C)o3)nc(N)c2C#N)cc1,57.6*,-1.7,60.4*,-2.8,62.2*
O=c1cc(-c2ccc(OCc3ccccc3)cc2)oc2cc(OCc3ccccc3)cc(OCc3ccccc3)c12,41.6*,nt,nt,nt,12.9
COc1ccc(/C=c2\sc3nc(-c4ccccc4)c(-c4ccccc4)n3c2=O)cc1OC,10.5,-2.8,45.9,-2.6,nt
CC(C(=O)N1CCN(Cc2ccc3c(c2)OCO3)CC1)n1cc([N+](=O)[O-])cn1 (stereo not drawn),-3.9,-3.1,1.0,-1.9,nt
COc1ccc(C(=O)NCc2nnc(SCC(=O)c3ccc(F)cc3)n2C)cc1OC,-6.4,nt,-1.2,nt,nt
